Assay results published in ChEMBL document CHEMBL4152240, “Synthesis, cytotoxicity and structure-activity relationship of indolizinoquinolinedione derivatives as DNA topoisomerase IB catalytic inhibitors” (2018).
Active and inactive are the calls of the source. The rule behind the calls is not given here.

Assays:
[1] = target: T1, Topoisomerase I (Bos taurus) (UniProt Q2HPH0); conditions: 0.2 to 1 uM
T1 sequence (whole entry): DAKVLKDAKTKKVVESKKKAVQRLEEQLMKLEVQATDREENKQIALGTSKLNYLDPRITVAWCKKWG

[2] = target: T1, Topoisomerase I (Bos taurus); test: Inhibition of calf thymus TOP1-mediated relaxation of supercoiled pBR322 DNA at 125 uM after 30 mins by agarose gel electrophoresis relative to control
Method in brief: (§1)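 0.5 µg supercoiled pBR322 in buffer (10 mM Tris-HCl pH 7.5, 50 mM KCl, 5 mM MgCl2, BSA, DTT) with 1 unit calf thymus TOP1, with or without compound (0.2-125 µM), 30 min at 37 C. Run on 0.8% agarose/TBE at 4.6 V/cm for 1.5 h, gel red stained. Activity graded in bands (e.g. +++ 81-120%). At least two independent repeats.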

[3] = Cytotoxicity against human RC0.1 cells assessed as growth inhibition after 72 hrs by MTT assay; assay type: functional
[4] = system: Huh-7; test: Cytotoxicity against human HuH7 cells assessed as growth inhibition after 72 hrs by MTT assay; assay type: functional; conditions: Huh-7, 72 h
Method in brief: (§2)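 Five-dose MTT growth assay, compounds predissolved in DMSO, 72 h exposure at 37 C. Cells kept in RPMI-1640 or DMEM, 37 C, 5% CO2, passage 3-6. MTT (1 mg/mL in PBS) added for 4 h, formazan dissolved in DMSO, OD 570 nm. GI50 (50% growth inhibition) by nonlinear regression. Means ± SD, at least three repeats.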

[5] = system: A549; test: Cytotoxicity against human A549 cells assessed as growth inhibition after 72 hrs by MTT assay; assay type: functional; conditions: A549, 72 h
Method in brief: as §2

[6] = system: DU-145; test: Cytotoxicity against human DU145 cells assessed as growth inhibition after 72 hrs by MTT assay; assay type: functional; conditions: DU-145, 72 h
Method in brief: as §2

[7] = system: CCRF-CEM; test: Cytotoxicity against human CCRF-CEM cells assessed as growth inhibition after 72 hrs by MTT assay; assay type: functional
Method in brief: as §2

[8] = system: HCT-116; test: Cytotoxicity against human HCT116 cells expressing TOP1 siRNA assessed as growth inhibition after 72 hrs by MTT assay; assay type: functional; conditions: HCT-116, 72 h
Method in brief: (§3)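 MTT growth assay in drug-resistant sublines and parental lines. HCT116-siTop1 was made by transfecting HCT116 with shRNA vectors expressing TOP1 siRNA. MCF-7, HepG2 and their ADR-resistant lines were gifts. Five-dose DMSO-predissolved compounds for 72 h at 37 C, then MTT 4 h, DMSO solubilization, OD 570 nm. GI50 by nonlinear regression. At least three repeats.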

[9] = Resistance ratio of GI50 for human HepG2/ADR cells to GI50 for human HepG2 cells; assay type: functional
Method in brief: (§4)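 Resistance ratio: the GI50 in the resistant or TOP1-knockdown subline divided by the GI50 in the matching parental line.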

[10] = system: DNA; test: Induction of unwinding effect of Escherichia coli supercoiled pBR322 DNA at 1 to 9 uM preincubated with DNA for 10 mins followed by excess calf thymus TOP1 addition and measured after 30 mins by agarose gel electrophoresis; assay type: nucleic-acid assay
Method in brief: (§5)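 Compound (1, 3, 9 µM) preincubated with pBR322 DNA, supercoiled or relaxed, at room temperature for 10 min. Excess TOP1 then added and incubated 30 min at 37 C. Stopped with SDS/proteinase K. Ethidium bromide (0.3-1.2 mg/L) as positive control. Run on 0.8% agarose in TBE at 4.6 V/cm for 1.5 h, stained with gel red, UV visualized.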

[11] = system: HCT-116; test: Induction of apoptosis in human HCT116 cells assessed as viable cells at 3 uM after 12 hrs by annexin V-FITC/propidium iodide staining-based flow cytometric method (reference value: 97.60 to 98.95%); assay type: functional; conditions: HCT-116, 12 h, read-out: Activity
[12] = system: HCT-116; test: Induction of apoptosis in human HCT116 cells assessed as late apoptotic cells at 1 uM after 12 hrs by annexin V-FITC/propidium iodide staining-based flow cytometric method (reference value: 0.34 to 0.81%); assay type: functional
[13] = system: HCT-116; test: Induction of apoptosis in human HCT116 cells assessed as viable cells at 9 uM after 12 hrs by annexin V-FITC/propidium iodide staining-based flow cytometric method (reference value: 97.60 to 98.95%); assay type: functional; conditions: HCT-116, 12 h, read-out: Activity
[14] = system: MCF7; test: Cytotoxicity against human MCF7 cells assessed as growth inhibition after 72 hrs by MTT assay; assay type: functional; conditions: MCF7, 72 h
Method in brief: as §3

[15] = system: HCT-116; test: Induction of apoptosis in human HCT116 cells assessed as late apoptotic cells at 3 uM after 12 hrs by annexin V-FITC/propidium iodide staining-based flow cytometric method (reference value: 0.34 to 0.81%); assay type: functional
[16] = Cytotoxicity against human HepG2/ADR cells assessed as growth inhibition after 72 hrs by MTT assay; assay type: functional; conditions: HepG2, 72 h
Method in brief: as §3

[17] = system: HCT-116; test: Cytotoxicity against human HCT116 cells assessed as growth inhibition after 72 hrs by MTT assay; assay type: functional; conditions: HCT-116, 72 h
Method in brief: as §2

[18] = Resistance ratio of GI50 for human MCF7/ADR cells to GI50 for human MCF7 cells; assay type: functional
Method in brief: as §4

[19] = target: T1, Topoisomerase I (Bos taurus); test: Inhibition of calf thymus TOP1-mediated relaxation of supercoiled pBR322 DNA at 25 uM after 30 mins by agarose gel electrophoresis relative to camptothecin
Method in brief: as §1

[20] = system: HCT-116; test: Induction of apoptosis in human HCT116 cells assessed as early apoptotic cells at 1 uM after 12 hrs by annexin V-FITC/propidium iodide staining-based flow cytometric method (reference value: 0.47 to 1.19%); assay type: functional
[21] = target: T1, Topoisomerase I (Bos taurus); test: Inhibition of calf thymus TOP1-mediated relaxation of supercoiled pBR322 DNA after 30 mins by agarose gel electrophoresis
Method in brief: as §1

[22] = Resistance ratio of GI50 for human HCT116 cells expressing TOP1 siRNA to GI50 for human HCT116 cells; assay type: functional
Method in brief: as §4

[23] = system: HCT-116; test: Induction of apoptosis in human HCT116 cells assessed as early apoptotic cells at 9 uM after 12 hrs by annexin V-FITC/propidium iodide staining-based flow cytometric method (reference value: 0.47 to 1.19%); assay type: functional
[24] = system: HepG2; test: Cytotoxicity against human HepG2 cells assessed as growth inhibition after 72 hrs by MTT assay; assay type: functional; conditions: HepG2, 72 h
Method in brief: as §3

[25] = system: NCI/ADR-RES; test: Cytotoxicity against human MCF7/ADR cells assessed as growth inhibition after 72 hrs by MTT assay; assay type: functional
Method in brief: as §3

[26] = system: HCT-116; test: Induction of apoptosis in human HCT116 cells assessed as early apoptotic cells at 3 uM after 12 hrs by annexin V-FITC/propidium iodide staining-based flow cytometric method (reference value: 0.47 to 1.19%); assay type: functional
[27] = system: HCT-116; test: Induction of apoptosis in human HCT116 cells assessed as late apoptotic cells at 9 uM after 12 hrs by annexin V-FITC/propidium iodide staining-based flow cytometric method (reference value: 0.34 to 0.81%); assay type: functional
[28] = system: HCT-116; test: Induction of apoptosis in human HCT116 cells after 12 hrs by annexin V-FITC/propidium iodide staining-based flow cytometric method; assay type: functional, cell-based
[29] = system: DNA; test: Induction of unwinding effect of Escherichia coli relaxed pBR322 DNA at 1 to 9 uM preincubated with DNA for 10 mins followed by excess calf thymus TOP1 addition and measured after 30 mins by agarose gel electrophoresis; assay type: nucleic-acid assay
Method in brief: as §5

[30] = system: HCT-116; test: Induction of apoptosis in human HCT116 cells assessed as viable cells at 1 uM after 12 hrs by annexin V-FITC/propidium iodide staining-based flow cytometric method (reference value: 97.60 to 98.95%); assay type: functional; conditions: HCT-116, 12 h, read-out: Activity
[31] = Resistance ratio of GI50 for human RC0.1 cells to GI50 for human DU145 cells; assay type: functional
[32] = system: DNA; test: Induction of unwinding effect of Escherichia coli supercoiled pBR322 DNA at 0.3 to 1.2 mg/L preincubated with DNA for 10 mins followed by excess calf thymus TOP1 addition and measured after 30 mins by agarose gel electrophoresis; assay type: nucleic-acid assay
Method in brief: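 Supercoiled or relaxed pBR322 DNA was preincubated with ethidium bromide (0.3, 0.6, 1.2 mg/L, positive control) for 10 min at room temperature. Excess TOP1 was then added for 30 min at 37 °C. The reaction was stopped with SDS/proteinase K, run on 0.8% agarose in TBE at 4.6 V/cm for 1.5 h, then gel-red stained and UV imaged.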

CC[C@@]1(O)C(=O)OCc2c1cc1n(c2=O)Cc2cc3ccccc3nc2-1 [CAMPTOTHECIN]
inhibition [1]: Active | inhibition [2]: 58% | GI50 [3]: 7530 nM | GI50 [4]: 6 nM | GI50 [5]: 3 nM | GI50 [6]: 19 nM | GI50 [7]: 2 nM

O=C1c2cccnc2C(=O)c2c1c(C(=O)OCCN1CCCC1)c1c(F)cccn21
GI50 [8]: 150 nM | RatioGI50 [9]: 7.5 | Activity [10]: inactive | viability at 3 µM [11]: 86% | Activity [12]: 1.17% | viability at 9 µM [13]: 51.3% | inhibition [2]: 100% | GI50 [14]: 89 nM | Activity [15]: 8.5% | GI50 [16]: 380 nM | GI50 [17]: 23 nM | RatioGI50 [18]: 1.1 | inhibition [19]: > 121% | Activity [20]: 0.79% | inhibition [21]: Dose-dependent effect | GI50 [3]: 2940 nM | RatioGI50 [22]: 6.5 | GI50 [4]: 120 nM | Activity [23]: 10.17% | GI50 [24]: 51 nM | GI50 [25]: 97 nM | Activity [26]: 1.69% | Activity [27]: 32.1% | GI50 [5]: 60 nM | Activity [28]: Dose-dependent effect | GI50 [6]: 82 nM | Activity [29]: inactive | GI50 [7]: 790 nM | viability at 1 µM [30]: 97.7% | RatioGI50 [31]: 36.8

CC[n+]1c(-c2ccccc2)c2cc(N)ccc2c2ccc(N)cc21
Activity [32]: Active
